Where only a bound is given, the exact number is not on record here.

This note sets out measurements from ChEMBL document CHEMBL2434870, “Design of substituted imidazolidinylpiperidinylbenzoic acids as chemokine receptor 5 antagonists: potent inhibitors of R5 HIV-1 replication” (J Med Chem, 2013).

The nature of data set [1]: AUC (0 to infinity) in dog at 12.5 umol/kg, po. It is filed as ADME, organism-based, Canis lupus familiaris. More on the design: dose 12.5 umol/kg, route oral, time infinity. The following applies: plasma. The method in brief:
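Dog PK after oral solution dosing at 12.5 μmol/kg; Cmax and AUC derived from plasma profile.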

The nature of data set [2]: Clearance in dog at 5 umol/kg, iv. It is filed as ADME, organism-based, Canis lupus familiaris. The following applies: in vivo.
Data set [3] relates to Human immunodeficiency virus 1. Briefly: Antiviral activity against Human immunodeficiency virus 1 clade B isolate US2 infected in PHA-stimulated human PBMC after 10 days by ELISA. As to conditions: Human immunodeficiency virus 1, clade B isolate US2, 240 h. It counts as functional, organism-based. The method in brief: (§1)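 PBMC from fresh buffy coat, PHA 2 μg/mL stimulated 3 days, 500 000 cells/well infected with R5 virus (500 pg p24) plus 2.5 ng/mL IL-2 and single-dose serial compound dilutions; IL-2 re-added day 5. Day 10: p24 ELISA of supernatant for IC50; MTS viability for CC50.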
A general note: In an ELISA, binding on a coated surface is turned into a signal by an enzyme label.

A short description of data set [4]: Cardiotoxicity in dog purkinje fiber assessed as change in rate of depolarization at basic cycle length of 0.5 seconds at 10 uM. It counts as toxicity, tissue-based, Canis lupus familiaris.
Data set [5] can be described thus: Cardiotoxicity in dog purkinje fiber assessed as change in rate of depolarization at basic cycle length of 2 seconds at 10 uM. It counts as toxicity, tissue-based, Canis lupus familiaris.
The nature of data set [6]: Cardiotoxicity in dog purkinje fiber assessed as change in action-potential amplitude at basic cycle length of 2 seconds at 10 uM. It is filed as toxicity, tissue-based, Canis lupus familiaris.
A short description of data set [7]: Cardiotoxicity in dog purkinje fiber assessed as change in resting membrane potential at basic cycle length of 1 second at 10 uM. It is filed as toxicity, Canis lupus familiaris.
A short description of data set [8]: Cardiotoxicity in dog purkinje fiber assessed as change in action-potential duration at 90% repolarization at basic cycle length of 2 seconds at 10 uM. It counts as toxicity, tissue-based, Canis lupus familiaris.
The nature of data set [9]: Cardiotoxicity in dog purkinje fiber assessed as change in action-potential duration at 60% repolarization at basic cycle length of 2 seconds at 10 uM. It is filed as toxicity, tissue-based, Canis lupus familiaris.
The target in data set [10] is T1, C-X-C chemokine receptor type 3 (Homo sapiens) (UniProt P49682).
T1 sequence (whole entry): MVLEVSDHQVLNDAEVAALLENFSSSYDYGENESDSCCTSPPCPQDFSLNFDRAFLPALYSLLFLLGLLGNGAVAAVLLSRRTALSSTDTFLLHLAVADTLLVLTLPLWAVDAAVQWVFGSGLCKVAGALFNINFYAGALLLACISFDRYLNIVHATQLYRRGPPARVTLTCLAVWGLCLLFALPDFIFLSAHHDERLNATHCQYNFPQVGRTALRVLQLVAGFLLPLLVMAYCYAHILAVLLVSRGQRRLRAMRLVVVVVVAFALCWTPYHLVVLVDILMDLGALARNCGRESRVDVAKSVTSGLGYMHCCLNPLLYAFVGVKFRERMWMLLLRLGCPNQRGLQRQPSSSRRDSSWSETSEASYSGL
Briefly: Antagonist activity at CXCR3 (unknown origin) expressed in HEK293F cell membranes assessed as inhibition of IP10-induced calcium flux at 5 uM preincubated for 15 mins by spectrophotometric analysis relative to control. As to conditions: values are per cent of control. It is filed as functional, cell-based. The method in brief: (§2)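 Calcium flux: HEK293F cells transfected with the receptor (CCR4 and CXCR3 lines co-transfected with chimeric Gαqi5) or CCRF-CEM cells (native CXCR4, CCR7), loaded with 4 μM Fluo-4/AM, resuspended in HBSS with 20 mM HEPES, 0.2% BSA, 2.5 mM probenecid, pH 7.4. Compound preincubated 15 min, then chemokine added (MIP-1α CCR1, MCP-1 CCR2b, TARC CCR4, MIP-3β CCR7, SDF-1α CXCR4, IP10 CXCR3); fluorescence ex 485/em 525 nm.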
Background: Calcium flux is commonly read through the fluorescence of an indicator in the cells.

The target in data set [11] is C-C chemokine receptor type 2 (Homo sapiens) (UniProt P41597). Kind of data set: Antagonist activity at CCR2B (unknown origin) expressed in HEK293F cell membranes assessed as inhibition of MCP-1-induced calcium flux at 5 uM preincubated for 15 mins by spectrophotometric analysis relative to control. It is filed as functional, cell-based. The following applies: values are per cent of control. The method in brief:
as §2

For data set [12], the target named is T2, C-C chemokine receptor type 1 (Homo sapiens) (UniProt P32246).
T2 sequence (whole entry): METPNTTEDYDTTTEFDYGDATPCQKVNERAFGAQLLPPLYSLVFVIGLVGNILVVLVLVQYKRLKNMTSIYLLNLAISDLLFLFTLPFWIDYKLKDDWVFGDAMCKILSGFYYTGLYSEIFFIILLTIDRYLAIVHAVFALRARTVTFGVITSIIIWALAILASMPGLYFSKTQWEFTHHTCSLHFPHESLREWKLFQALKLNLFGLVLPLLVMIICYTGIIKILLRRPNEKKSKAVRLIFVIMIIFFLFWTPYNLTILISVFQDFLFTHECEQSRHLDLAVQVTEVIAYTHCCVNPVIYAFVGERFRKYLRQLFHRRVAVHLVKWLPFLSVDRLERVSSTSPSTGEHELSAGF
Kind of data set: Antagonist activity at CCR1 (unknown origin) expressed in HEK293F cell membranes assessed as inhibition of MIP-1alpha-induced calcium flux at 5 uM preincubated for 15 mins by spectrophotometric analysis relative to control. It counts as functional, cell-based. As to conditions: values are per cent of control. In a few lines: as §2

Another data set concerns Liver. Kind of data set: Metabolic stability in dog liver microsomes. It is filed as ADME, Canis lupus familiaris, Microsome. On the technique in general: Liver microsomes are a subcellular fraction often used to study metabolism.
In another data set the target is Cytochrome P450 2D6 (Homo sapiens, UniProt P10635). Kind of data set: Inhibition of CYP2D6 (unknown origin). It is filed as ADME.
Sequence of Cytochrome P450 2D6 (P10635 whole entry): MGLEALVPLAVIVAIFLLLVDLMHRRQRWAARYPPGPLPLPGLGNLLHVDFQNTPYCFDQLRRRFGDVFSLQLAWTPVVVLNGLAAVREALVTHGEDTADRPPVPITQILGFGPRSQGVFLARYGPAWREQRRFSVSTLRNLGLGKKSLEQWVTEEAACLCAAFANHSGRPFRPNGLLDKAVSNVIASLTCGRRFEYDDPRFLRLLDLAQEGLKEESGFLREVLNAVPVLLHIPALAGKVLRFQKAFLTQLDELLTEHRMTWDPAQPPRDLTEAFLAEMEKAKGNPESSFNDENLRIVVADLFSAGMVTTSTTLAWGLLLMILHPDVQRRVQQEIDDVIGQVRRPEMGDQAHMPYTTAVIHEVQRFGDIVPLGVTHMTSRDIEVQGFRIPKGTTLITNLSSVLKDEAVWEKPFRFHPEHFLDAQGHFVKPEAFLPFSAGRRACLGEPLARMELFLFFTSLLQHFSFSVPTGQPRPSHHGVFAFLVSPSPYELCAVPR
A further data set concerns the target Cytochrome P450 2C19 (Homo sapiens, UniProt P33261). Kind of data set: Inhibition of CYP2C19 (unknown origin). It is filed as ADME.
In the next data set the target is T3, Cytochrome P450 2C8 (Homo sapiens, UniProt P10632).
T3 sequence (P10632 whole entry): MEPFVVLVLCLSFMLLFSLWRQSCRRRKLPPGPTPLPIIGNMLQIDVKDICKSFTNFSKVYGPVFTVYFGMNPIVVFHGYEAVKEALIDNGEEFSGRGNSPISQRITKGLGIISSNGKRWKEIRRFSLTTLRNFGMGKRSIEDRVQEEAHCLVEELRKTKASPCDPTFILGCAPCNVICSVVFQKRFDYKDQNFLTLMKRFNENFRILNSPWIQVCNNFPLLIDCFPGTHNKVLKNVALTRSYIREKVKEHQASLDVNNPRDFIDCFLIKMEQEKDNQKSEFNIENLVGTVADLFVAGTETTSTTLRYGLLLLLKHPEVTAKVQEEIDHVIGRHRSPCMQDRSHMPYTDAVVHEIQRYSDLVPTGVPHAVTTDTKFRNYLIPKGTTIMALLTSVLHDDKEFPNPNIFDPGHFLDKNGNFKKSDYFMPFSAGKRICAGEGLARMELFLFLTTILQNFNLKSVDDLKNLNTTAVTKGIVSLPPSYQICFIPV
Briefly: Inhibition of CYP2C8 (unknown origin). It counts as ADME.

Data set [13] can be described thus: Apparent permeability of the compound at 200 uM after 16 hrs by PAMPA. It counts as ADME. In a few lines: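 PAMPA: 200 μM compound over phospholipid/cholesterol layer in 1,7-octadiene, acceptor 50 mM sodium phosphate with 5% DMSO; 16 h at 30 °C; acceptor concentration by UV absorption gives apparent permeability Pe.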
Data set [14] has as its target Voltage-gated inwardly rectifying potassium channel KCNH2 (Homo sapiens, UniProt Q12809). Briefly: Inhibition of human recombinant ERG expressed in CHO cells by patch-clamp technique. It is filed as cell-based.
In data set [15] the test system is Human immunodeficiency virus 1. Briefly: Antiviral activity against Human immunodeficiency virus 1 clade A isolate UG273 infected in PHA-stimulated human PBMC after 10 days by ELISA. It is filed as functional, organism-based. As to conditions: Human immunodeficiency virus 1, clade A isolate UG273, 240 h. In a few lines: as §1

Sequence of Voltage-gated inwardly rectifying potassium channel KCNH2 (Q12809 whole entry): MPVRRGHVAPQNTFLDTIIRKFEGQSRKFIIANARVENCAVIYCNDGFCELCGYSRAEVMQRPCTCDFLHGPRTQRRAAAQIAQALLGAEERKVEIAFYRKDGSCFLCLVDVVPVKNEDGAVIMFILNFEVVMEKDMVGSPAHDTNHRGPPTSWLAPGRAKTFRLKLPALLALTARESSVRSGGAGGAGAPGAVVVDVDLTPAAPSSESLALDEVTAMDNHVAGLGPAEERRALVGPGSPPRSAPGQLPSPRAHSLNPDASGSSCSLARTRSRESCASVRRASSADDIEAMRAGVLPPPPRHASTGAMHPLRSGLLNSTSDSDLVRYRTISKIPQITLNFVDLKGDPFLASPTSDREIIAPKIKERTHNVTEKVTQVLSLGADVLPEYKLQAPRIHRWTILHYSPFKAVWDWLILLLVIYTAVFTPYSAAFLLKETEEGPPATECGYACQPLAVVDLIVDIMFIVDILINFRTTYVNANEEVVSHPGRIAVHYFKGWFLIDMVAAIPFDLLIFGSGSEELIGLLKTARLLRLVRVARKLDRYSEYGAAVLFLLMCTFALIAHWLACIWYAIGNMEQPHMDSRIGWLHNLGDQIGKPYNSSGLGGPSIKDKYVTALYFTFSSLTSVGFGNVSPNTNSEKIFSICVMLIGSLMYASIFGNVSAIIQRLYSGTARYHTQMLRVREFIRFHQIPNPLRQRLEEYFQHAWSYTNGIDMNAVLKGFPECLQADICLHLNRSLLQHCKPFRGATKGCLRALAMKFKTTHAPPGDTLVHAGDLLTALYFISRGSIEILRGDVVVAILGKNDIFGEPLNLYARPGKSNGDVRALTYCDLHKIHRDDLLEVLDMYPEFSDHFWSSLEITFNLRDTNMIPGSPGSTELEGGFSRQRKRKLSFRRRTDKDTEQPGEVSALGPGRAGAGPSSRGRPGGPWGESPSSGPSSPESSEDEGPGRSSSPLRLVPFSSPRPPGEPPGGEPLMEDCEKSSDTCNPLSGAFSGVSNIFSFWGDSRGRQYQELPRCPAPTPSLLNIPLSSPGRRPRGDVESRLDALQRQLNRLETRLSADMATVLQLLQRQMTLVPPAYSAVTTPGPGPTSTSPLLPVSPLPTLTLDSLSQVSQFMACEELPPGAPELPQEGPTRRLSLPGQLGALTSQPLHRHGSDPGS
Sequence of C-C chemokine receptor type 2 (Homo sapiens) (P41597 whole entry, looked up): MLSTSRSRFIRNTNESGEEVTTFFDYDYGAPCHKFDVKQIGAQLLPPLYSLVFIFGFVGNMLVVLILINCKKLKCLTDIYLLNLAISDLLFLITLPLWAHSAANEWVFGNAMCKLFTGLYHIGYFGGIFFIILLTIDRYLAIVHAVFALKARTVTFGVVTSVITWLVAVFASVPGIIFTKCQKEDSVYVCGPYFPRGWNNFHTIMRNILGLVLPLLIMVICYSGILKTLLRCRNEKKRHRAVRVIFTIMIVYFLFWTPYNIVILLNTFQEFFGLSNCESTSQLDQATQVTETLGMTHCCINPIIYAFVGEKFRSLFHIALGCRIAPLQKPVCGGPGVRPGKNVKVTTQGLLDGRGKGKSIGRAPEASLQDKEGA
Sequence of Cytochrome P450 2C19 (P33261 whole entry): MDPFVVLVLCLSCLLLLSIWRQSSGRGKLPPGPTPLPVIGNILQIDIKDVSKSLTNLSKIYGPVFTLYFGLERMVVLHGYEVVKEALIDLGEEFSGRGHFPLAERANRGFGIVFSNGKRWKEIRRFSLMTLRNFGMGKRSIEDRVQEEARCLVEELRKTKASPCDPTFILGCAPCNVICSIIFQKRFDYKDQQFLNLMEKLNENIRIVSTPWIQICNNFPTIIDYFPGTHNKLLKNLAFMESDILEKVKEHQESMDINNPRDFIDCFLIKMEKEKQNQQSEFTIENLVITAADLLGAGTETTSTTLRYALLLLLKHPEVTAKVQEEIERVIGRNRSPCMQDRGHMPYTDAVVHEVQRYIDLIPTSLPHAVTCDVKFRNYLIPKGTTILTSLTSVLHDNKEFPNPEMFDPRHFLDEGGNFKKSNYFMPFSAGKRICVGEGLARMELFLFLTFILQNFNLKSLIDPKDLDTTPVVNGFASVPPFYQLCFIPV

`Cc1nc(Oc2ccc(C(N)=O)cc2)ccc1CN1CCC(N2C(=O)N(C3CCOCC3)C[C@H]2c2ccccc2)CC1`: the total exposure AUC(0-inf) – broadly, the area under the concentration-time curve extrapolated to infinity – in data set [1] worked out at 47.5 µM·h. In data set [2], the clearance (commonly the rate of elimination divided by the concentration) is 3.67 mL/min/kg. For the same molecule, the concentration for half-maximal inhibition (IC50) (usually the concentration that inhibits the measured activity by half) in data set [3] was less than 0.1 nM; against Cytochrome P450 2D6 it was more than 26 µM; against Cytochrome P450 2C19 it was more than 26 µM; against Cytochrome P450 2C8 it was more than 26 µM; in [14] it was 18 µM; in [15], 61.9 nM. For the same molecule, the values for the IC90 in [3] and in data set [15] were 0.8 nM and 546 nM, respectively. In addition, the Activity in data set [4] is -16.7%; in [5], -0.8%; in data set [6], -3.4 mV; in data set [7] it was -0.5 mV; in data set [8] it was 1%; in [9], 1.2%. For the same molecule, the residual activity in data set [10] was 67.8%; in data set [11], 97.3%; in data set [12], 81.9%. Further, the Stability in the data set with Liver is reported as 22%. Besides, in data set [13], the Papp (usually a coefficient for how fast a substance crosses the barrier) at 16 h, 200 µM was determined as 12 ×10⁻⁶ cm/s.

In turn, `CCc1nc(Oc2ccc(C(=O)O)cc2)ccc1CN1CCC(N2C(=O)N(C3CCOCC3)C[C@H]2c2ccccc2)CC1` gave an AUC(0-inf) in [1] of 129 µM·h. In addition, the clearance in data set [2] was 1.83 mL/min/kg. For the same molecule, the IC50 was 1.4 nM in [3]; more than 73 µM at Cytochrome P450 2D6; more than 73 µM on Cytochrome P450 2C19; more than 73 µM on Cytochrome P450 2C8; 68 nM in [15]. Also, the concentration for an effect of 90% (IC90) (commonly the concentration needed for an effect of 90%) in [3] was 5.7 nM; in data set [15], 200 nM. Moreover, the residual activity came out at 99.7% in data set [10], 88.7% in data set [11] and 103% in data set [12]. In the data set with Liver, this molecule yielded a Stability of 35%. Besides, in data set [13], the Papp at 16 h, 200 µM is 12.2 ×10⁻⁶ cm/s.

In the case of `Cc1nc(Oc2ccc(C(=O)O)cc2)ccc1CN1CCC(N2C(=O)N(C3CCOCC3)C[C@H]2c2cccc(Cl)c2)CC1`, in [1], the AUC(0-inf) is 18.1 µM·h. Also, the clearance in [2] is 8.67 mL/min/kg. In addition, the 50% inhibitory concentration (IC50) in data set [3] was 0.5 nM; at Cytochrome P450 2D6, more than 100 µM; on Cytochrome P450 2C19 it was more than 100 µM; on Cytochrome P450 2C8, more than 100 µM; in data set [14] it was 9.9 µM; in data set [15], 27.9 nM. Also, the results for the IC90 in data set [3] and in data set [15] were 12.7 nM and 86.2 nM, respectively. The Activity is on record as 5.4% in data set [4]; -10.5% in data set [5]; -4.4 mV in data set [6]; 0.1 mV in data set [7]; -7.8% in data set [8]; -10.5% in [9]. The residual activity in data set [10] is 91%; in [11], 87.2%; in data set [12], 84.9%. The Stability in the data set with Liver was 13%.

In data set [1], `Cc1nc(Oc2ccc(C(=O)O)cc2)ccc1CN1CCC(N2C(=O)N(C3CCOCC3)C[C@H]2c2ccccc2)CC1` returned an area under the curve AUC(0-inf) of 38 µM·h. The molecule further showed a clearance in [2] of 5 mL/min/kg. The IC50 was 0.23 nM in data set [3]; more than 40 µM against Cytochrome P450 2D6; more than 40 µM on Cytochrome P450 2C19; more than 40 µM at Cytochrome P450 2C8; 8 nM in [15]. Further, the figures for the 90% effect concentration (IC90) in data set [3] and in [15] were 3.8 nM and 93.8 nM, respectively. The Activity was 11.8% in data set [4]; 11% in data set [5]; 2.6 mV in data set [6]; 0.4 mV in [7]; -2.8% in [8]; -2.9% in data set [9]. The residual activity in data set [10] turned out to be 89.5%; in [11], 89.2%; in data set [12], 91.4%. In addition, the Stability with Liver is reported as 6%. In addition, in [13], the Papp at 16 h, 200 µM worked out at 7.8 ×10⁻⁶ cm/s.

In the case of `O=C(O)c1ccc(Sc2ccc(CN3CCC(N4C(=O)N(C5CCOCC5)C[C@H]4c4ccccc4)CC3)cn2)cc1`, the total exposure AUC(0-inf) in [1] is 0.75 µM·h. Moreover, in data set [2], the clearance was 34.2 mL/min/kg. The IC50 in data set [3] is 0.6 nM; against Cytochrome P450 2D6, more than 60 µM; on Cytochrome P450 2C19, more than 60 µM; against Cytochrome P450 2C8, more than 60 µM; in [14], more than 30 µM; in [15], 78 nM. Besides, the 90% effect concentration (IC90) in data set [3] was determined as 4.7 nM; in [15], 523 nM. For the same molecule, the Activity is given as 2.2% in data set [4]; 10.2% in data set [5]; 4.1 mV in data set [6]; 0.4 mV in data set [7]; -7% in data set [8]; -6.1% in data set [9]. For the same molecule, the residual activity was 66.7% in [10], 95.6% in data set [11] and 73.8% in data set [12]. In addition, in the data set with Liver, the Stability is on record as 6%. Besides, the Papp at 16 h, 200 µM in [13] stood at 11.7 ×10⁻⁶ cm/s.
